From ChEMBL document CHEMBL4513216, “Probing the Open Global Health Chemical Diversity Library for Multistage-Active Starting Points for Next-Generation Antimalarials” (ACS Infect Dis, 2020)

Test: Toxicity liver stage against HepG2, at 10uM
Assay type: cell-based
Set-up: test concentration 10 uM, cell line HepG2-A16-CD81EGFP
Conditions: human, HepG2-A16-CD81EGFP cells; read-out: INHIBITION
Summary of the method: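 Uninfected HepG2-A16-CD81EGFP cells, 3 × 10^3 per well, 1536-well, plated on prespotted compound at 10 μM final, parasite-free screening media added to match infected plates; puromycin 10 μM positive, DMSO 0.5% negative; run in parallel with 48 h PbLuc assay at 37 °C, 5% CO2; viability by CellTiter-Glo luminescence, normalized to controls.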

Row | SMILES | cytotoxicity at 10 µM
1 | O=C(Cn1ncc2c(c1=O)CCCC2)Nc1cccc2[nH]ccc12 | 3.16%
2 | COc1cc(N2C[C@H]3OCC[C@H]3[C@H](C(=O)N3CCCC3)C2)ncn1 | 4.99%
3 | Cn1cc(CN2CCC3(CC2)COC(COc2ccccn2)C3)cn1 (centres undefined) | 0.719%
4 | COCC(=O)Nc1ccc(N2CCC(OC)CC2)c(C(F)(F)F)c1 | -0.0399%
5 | CN(C)CCN(C)S(=O)(=O)CC1CCOCC1 | -5.38%
6 | CC(C)(C)c1ccc2c(c1)CCN2C(=O)c1ccc(=O)[nH]n1 | 2.87%
7 | Cn1cnc(S(=O)(=O)N2CCCc3c(F)cc(F)cc32)c1Cl | 0.333%
8 | Cc1csc(CN(CC2CCCO2)C(=O)c2cccnc2C)n1 (centres undefined) | 0.459%
9 | COc1cccc(CC(=O)N2CCN(c3cccc(C)c3)C(C)C2)c1 (centres undefined) | 8.63%
10 | Cc1cc(Br)oc1C(=O)N1CCCN(CC(N)=O)CC1 | 0.71%
11 | CCc1ncc2c(n1)CN(Cc1nnc(C(C)C)o1)CC2 | -4.54%
12 | NC(=O)c1cccc(CN2CCOC(Cn3cccn3)C2)c1 (centres undefined) | -2.69%
13 | Cc1cnn(-c2cccc(N3CCCC3)n2)c1 | -6.26%
14 | O=C(CCc1cncc(F)c1)NS(=O)(=O)c1ccc(F)cc1F | -7.49%
15 | CN(C)C(CNCc1nc(-c2ccsc2)no1)c1cccs1 (centres undefined) | 16.3%
16 | OCC(O)CSCc1cn(-c2ccc(Cl)c(Cl)c2)nn1 (centres undefined) | 8.55%
17 | O=S(=O)(c1cccs1)N1Cc2nc(COCC3CC3)oc2C1 | -109%
18 | Cc1nc(N2CCOCC2)nc2c1CCN(C(=O)C1(C#N)CC1)CC2 | -117%
19 | O=C([C@@H]1CCO[C@@H]2CCN(CC3CCOCC3)C[C@H]21)N1CCCC1 | -114%
20 | Cc1ncnc2c1CCN(S(=O)(=O)C1CC1)CC2 | -108%
21 | c1ccc(CNc2ncc(CN3CCCN4CCC[C@H]4C3)cn2)cc1 | -9.53%
22 | O=C(c1ccc(CN2CCCCC2)cc1)N1Cc2cnn(CCO)c2C1 | 12.6%

Row | SMILES | cytotoxicity at 10 µM
23 | O=C(c1ccc(S(=O)(=O)NCCc2ccccn2)cc1)N1CCCC1 | 13.2%
24 | O=C(O)[C@@H]1CN(CC(=O)N2CCCCC2)C[C@H]1c1ccc(F)cc1 | -3.95%
25 | COC1CCN(S(=O)(=O)N2CC(c3ccccc3)C(C)(C)C2)CC1 (centres undefined) | 3.64%
26 | CCN(CC)C(CNCc1ccc(C)o1)c1ccco1 (centres undefined) | 3.23%
27 | COc1ccc(F)c(CN2CCCC3(CCN(C(=O)CSC)C3)C2)c1 (centres undefined) | 0.15%
28 | COc1ccc(CCC(=O)N2CCNCC2C(=O)N2CCOCC2)cc1 (centres undefined) | 4.34%
29 | CC(C)[C@@H]1CN(Cc2ccccc2C#N)C[C@H]1N(C)C | -18.7%
30 | O=C(CCc1ccccn1)N1CCN(C(=O)CC2CCCCC2)CC1 | -1.8%
31 | O=C(Cc1ccc(-n2cccn2)cc1)N1CCCC(n2cccn2)C1 (centres undefined) | 4.6%
32 | O=C(Cc1ccc2c(c1)OCCO2)N1CCCC(n2ccnc2)C1 (centres undefined) | 3.8%
33 | Cc1ccc2c(n1)N(CC1CC1)CCN(C(=O)NC1CC1)C2 | -3.09%
34 | CCOCC1c2c(cnn2CC2CC2)CCN1Cc1nccs1 (centres undefined) | 85.9%
35 | Cc1occc1C(=O)N1CCO[C@H]2[C@H](OCc3ccccn3)CC[C@@H]21 | -104%
36 | CC(C)NC(=O)N1CCN(CC2CC2)c2ncccc2C1 | -108%
37 | CC(C)CN1CCC(c2nc3ccc(NC(C)C)cn3n2)CC1 | 1.13%
38 | CN(C)CCO[C@H]1CN(Cc2ccco2)[C@@H]2COC[C@H]12 | -98.2%
39 | O=C(Cc1cccs1)N1C[C@H]2CN(CC3CCCO3)CC[C@H]2C1 (some centres undefined) | 4.96%
40 | c1cncc(CN2Cc3nccn3CC(Cn3cccn3)C2)c1 (centres undefined) | -102%
41 | Fc1cnccc1CN1CCCC2(CCN(c3ncccn3)CC2)C1 | -112%
42 | O=C(NCc1cnc2n1CCN(Cc1nccs1)CC2)C1CCC1 | 0.588%
43 | Fc1cnc(N2CCO[C@H]3CN(CC4CCCCC4)C[C@H]32)nc1 | 6.61%
44 | O=C([C@H]1CCCO1)N1CCN(CCn2cccn2)c2ncccc2C1 | -106%
